Among the data in BindingDB's records for doi:10.1021/jm901449m (Progen Pharmaceuticals, 2010) are Kd and Ki values, retold here.

Experiment [1] concerns the target Fibroblast growth factor 1 (Homo sapiens, UniProt P05230). The experiment in a line: Binding affinity to FGF1 by surface plasmon-based solution affinity assay. The method, boiled down: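 Surface plasmon resonance solution affinity assay on heparin-coated CM4 chips. Buffer: HBS-EP (10 mM HEPES pH 7.4, 150 mM NaCl, 3.0 mM EDTA, 0.005% polysorbate 20). Kd is the mean of at least duplicate measurements ± SD.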
A general note: Surface plasmon resonance follows binding to a sensor surface in real time, without labels.

In experiment [2] the target is Fibroblast growth factor 2 (Homo sapiens, UniProt P09038). The experiment in a line: Binding affinity to FGF2 by surface plasmon-based solution affinity assay. In short, it runs like this: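 Surface plasmon resonance solution affinity assay on heparin-coated CM4 chips. FGF-2 binding run in HBS-EP containing 300 mM NaCl. Kd is the mean of at least duplicate measurements ± SD.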

The target of experiment [3] is T1, Vascular endothelial growth factor A (Homo sapiens, UniProt P15692).
T1 sequence (P15692 whole entry): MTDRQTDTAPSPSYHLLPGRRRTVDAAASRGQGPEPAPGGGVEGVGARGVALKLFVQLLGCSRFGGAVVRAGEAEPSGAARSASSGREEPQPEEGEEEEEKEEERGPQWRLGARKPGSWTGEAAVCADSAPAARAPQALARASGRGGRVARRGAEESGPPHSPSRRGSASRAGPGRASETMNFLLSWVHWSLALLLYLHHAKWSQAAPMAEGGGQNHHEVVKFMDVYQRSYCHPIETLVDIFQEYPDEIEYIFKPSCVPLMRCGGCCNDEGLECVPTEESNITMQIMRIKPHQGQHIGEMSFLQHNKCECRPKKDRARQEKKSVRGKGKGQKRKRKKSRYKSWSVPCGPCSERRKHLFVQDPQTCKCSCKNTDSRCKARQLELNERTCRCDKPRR
Description: Binding affinity to VEGF by surface plasmon-based solution affinity assay.

The next experiment addresses T2, Heparanase (Homo sapiens, UniProt Q9Y251).
T2 sequence (Q9Y251 whole entry): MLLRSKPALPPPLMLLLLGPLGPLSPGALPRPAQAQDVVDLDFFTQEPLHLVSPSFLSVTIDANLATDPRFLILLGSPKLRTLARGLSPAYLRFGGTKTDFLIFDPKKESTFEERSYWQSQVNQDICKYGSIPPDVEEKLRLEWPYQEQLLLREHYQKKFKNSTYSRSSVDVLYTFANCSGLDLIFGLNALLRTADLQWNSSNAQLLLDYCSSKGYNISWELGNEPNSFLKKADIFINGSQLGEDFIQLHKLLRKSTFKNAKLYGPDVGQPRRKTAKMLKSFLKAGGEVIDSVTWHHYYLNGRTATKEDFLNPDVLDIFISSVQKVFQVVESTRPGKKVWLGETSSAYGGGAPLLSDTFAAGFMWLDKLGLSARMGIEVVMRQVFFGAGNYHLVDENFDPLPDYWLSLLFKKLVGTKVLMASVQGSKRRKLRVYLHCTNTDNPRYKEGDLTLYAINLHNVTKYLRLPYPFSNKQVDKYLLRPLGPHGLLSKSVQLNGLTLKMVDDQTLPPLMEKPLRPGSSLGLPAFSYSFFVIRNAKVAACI
The experiment in a line: Inhibition of human recombinant heparanase. In short, it runs like this:
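Recombinant human heparanase assayed by ultrafiltration with 3H-labelled heparan sulfate as substrate (Km = 1.64 μM). Ki values with standard error were derived from inhibition response curves.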

Each structure is given as a SMILES string.

Fibroblast growth factor 2, sequence (P09038 143-288 limits assumed): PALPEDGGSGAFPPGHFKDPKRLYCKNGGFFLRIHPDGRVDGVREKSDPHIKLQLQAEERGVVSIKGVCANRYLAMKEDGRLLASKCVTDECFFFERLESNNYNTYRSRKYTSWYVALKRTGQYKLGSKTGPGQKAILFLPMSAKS
Fibroblast growth factor 1, sequence (P05230 whole entry): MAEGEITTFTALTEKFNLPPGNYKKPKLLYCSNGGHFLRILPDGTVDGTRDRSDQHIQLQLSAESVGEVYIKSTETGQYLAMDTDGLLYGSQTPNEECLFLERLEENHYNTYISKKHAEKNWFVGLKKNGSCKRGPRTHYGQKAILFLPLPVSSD

For the molecule `O=P(O)(O)OC[C@H]1O[C@H](O[C@@H]2[C@H](OS(=O)(=O)O)[C@@H](O[C@@H]3[C@H](OS(=O)(=O)O)[C@@H](O[C@@H]4[C@H](OS(=O)(=O)O)[C@@H](O[C@@H]5[C@@H](OS(=O)(=O)O)O[C@H](COS(=O)(=O)O)[C@@H](OS(=O)(=O)O)[C@@H]5OS(=O)(=O)O)O[C@H](COS(=O)(=O)O)[C@H]4OS(=O)(=O)O)O[C@H](COS(=O)(=O)O)[C@H]3OS(=O)(=O)O)O[C@H](COS(=O)(=O)O)[C@H]2OS(=O)(=O)O)[C@@H](OS(=O)(=O)O)[C@@H](OS(=O)(=O)O)[C@@H]1OS(=O)(=O)O` [PI-88], the dissociation constant (Kd) in experiment [1] was found to be 0.24 nM; in experiment [2] it was 61 nM; in experiment [3] it was 2.2 nM. Besides, the inhibition constant Ki on Heparanase was 240 nM.

The term Kd denotes the equilibrium constant for the complex coming apart. By Ki is commonly meant a dissociation constant, usually derived from enzyme kinetics or from competition with a known ligand.
